Source: the M2OR odorant receptor database

What follows are compounds tested against T1, OR2M7 (Homo sapiens) (UniProt Q8NG81). Settings: stereoisomer not certain.
T1 sequence (whole entry): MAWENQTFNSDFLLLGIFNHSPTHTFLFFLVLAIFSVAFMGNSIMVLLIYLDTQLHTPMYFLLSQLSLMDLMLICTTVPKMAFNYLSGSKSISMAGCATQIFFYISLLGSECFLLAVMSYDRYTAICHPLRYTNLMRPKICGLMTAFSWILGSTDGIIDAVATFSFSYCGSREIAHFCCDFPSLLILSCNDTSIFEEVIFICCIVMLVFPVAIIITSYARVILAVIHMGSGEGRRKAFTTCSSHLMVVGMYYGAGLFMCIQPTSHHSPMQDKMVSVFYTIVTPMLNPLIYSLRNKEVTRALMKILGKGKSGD
Method in brief: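 Whether a receptor–molecule pair is responsive (active) rests on the original authors' judgment that its measured signal was statistically different from baseline. Pairs without that judgment are non-responsive (inactive). Sources used varied assay methods, commonly transient luciferase assays in mammalian cell lines.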
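Also: active if original authors judged signal statistically different from baseline.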

Odorant receptor agonist call, inactive:
CCCCCCCCCC(=O)[O-].[H+], CCCCOC=O, CCCCCCCCS, CCCCCCCC(=O)[O-].[H+], CCCCCCOC(C)=O, O=C1Cc2ccccc2O1, CCCCCC1=C(C)CCC1=O, CCCCOC(=O)C(C)OC(=O)CCC (configuration not stated), CCC(=O)C(=O)CC, CC(=O)Oc1ccccc1, O=C(c1ccccc1)c1ccccc1, CCC(S)C(C)CO (configuration not stated), CCCCCCCCCS, CCCC(C)=O, CCCCCCCCCO, c1ccccc1, CCCCCCO, CCCC(=O)C(C)=O, CCCCCCCCO, COc1cc(C(=O)O)ccc1O, CCC(C(=O)O)c1ccccc1 (configuration not stated), C=CCOC(=O)CCCCCC, CC12CCC(CC1=O)C2(C)C (configuration not stated), CCCCCCCC(C)=O, CCCCCCCO, O=C1CCOc2ccccc21, C=C(C)C1CCC(C)C(=O)C1 (configuration not stated)
